ChEMBL document CHEMBL1144108, “Annocherin and (2,4)-cis- and trans-annocherinones, monotetrahydrofuran Annonaceous acetogenins with a C-7 carbonyl group from Annona cherimolia seeds” (J Nat Prod, 1999)
Values after ≈ are worked out from the molar mass of the structure shown.

How the values were obtained:
MIA PaCa-2 [1] = assay: Cytotoxicity against human MIA PaCa2 cells after 7 days by MTT assay; type: functional; conditions: MIA PaCa-2, 168 h, read-out: ED50 (the source's name)
In short: (§1)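 Seven-day in vitro MTT cytotoxicity assay run at the Purdue Cancer Center Cell Culture Laboratory to standard protocols. Lines: A-549 lung carcinoma, MCF-7 breast carcinoma, HT-29 colon adenocarcinoma, A-498 kidney carcinoma, PC-3 prostate adenocarcinoma, MIA PaCa-2 pancreatic carcinoma. Adriamycin served as positive control.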

[2] = Toxicity to brine shrimp larvae; type: organism-based; conditions: artemia salina, in vivo
A549 = assay: Cytotoxicity against human A549 cells after 7 days by MTT assay; type: functional; conditions: A549, 168 h, read-out: ED50 (the source's name); in short: as §1
HT-29 = assay: Cytotoxicity against human HT-29 cells after 7 days by MTT assay; type: functional; conditions: HT-29, 168 h, read-out: ED50 (the source's name); in short: as §1
A498 [3] = assay: Cytotoxicity against human A-498 cells after 7 days by MTT assay; type: functional; conditions: A498, 168 h, read-out: ED50 (the source's name); in short: as §1
MCF7 = assay: Cytotoxicity against human MCF7 cells after 7 days by MTT assay; type: functional; conditions: MCF7, 168 h, read-out: ED50 (the source's name); in short: as §1
PC-3 = assay: Cytotoxicity against human PC-3 cells after 7 days by MTT assay; type: functional; conditions: PC-3, 168 h, read-out: ED50 (the source's name); in short: as §1
A498 [4] = assay: Selectivity for human A498 cells over human HT29 cells; type: functional
MIA PaCa-2 [5] = assay: Selectivity for human A498 cells over human MIA PaCa2 cells; type: functional

SMILES	EC50 (MIA PaCa-2 [1]) [ng/mL]	LC50 [2] [µg/mL]	EC50 (A549) [µg/mL]	EC50 (HT-29) [µg/mL]	EC50 (A498 [3]) [µg/mL]	EC50 (MCF7) [µg/mL]	EC50 (PC-3) [µg/mL]	Selectivity ratio (A498 [4])	Selectivity ratio (MIA PaCa-2 [5])
CCCCCCCCCCCC[C@H](O)[C@@H]1CC[C@@H]([C@@H](O)CCCCCCCC(O)CC[C@@H](O)CC2=C[C@H](C)OC2=O)O1 (some centres undefined)	1 (≈ 0.00168 µM)	0.0125 (≈ 0.0209 µM)	1.63 (≈ 2.73 µM)	0.001 (≈ 0.00168 µM)	2.96 (≈ 4.96 µM)	0.011 (≈ 0.0184 µM)	1.32 (≈ 2.21 µM)	1000	1000
CCCCCCCCCCCC[C@H](O)[C@@H]1CC[C@@H]([C@@H](O)CCCCCCCC(=O)CC[C@@H](O)CC2=C[C@H](C)OC2=O)O1 [ANNOCHERIN]	2880 (≈ 4.84 µM)	0.137 (≈ 0.23 µM)	1.67 (≈ 2.81 µM)	3.54 (≈ 5.95 µM)	0.022 (≈ 0.037 µM)	0.308 (≈ 0.518 µM)	0.862 (≈ 1.45 µM)	161	131
COc1cccc2c1C(=O)c1c(O)c3c(c(O)c1C2=O)C[C@@](O)(C(=O)CO)C[C@@H]3O[C@H]1C[C@H](N)[C@H](O)[C@H](C)O1 [DOXORUBICIN]	1.01 (≈ 0.00186 µM)		0.0043 (≈ 0.00791 µM)	0.0168 (≈ 0.0309 µM)	0.0156 (≈ 0.0287 µM)	0.129 (≈ 0.237 µM)	0.0499 (≈ 0.0918 µM)		
